Results reported in ChEMBL document CHEMBL1156948, “Statistical molecular design of a focused salicylidene acylhydrazide library and multivariate QSAR of inhibition of type III secretion in the Gram-negative bacterium Yersinia” (Bioorg Med Chem, 2010).
Active and inactive are the calls of the source.

System: Yersinia pseudotuberculosis YPIII
Test: Inhibition of T3S in Yersinia pseudotuberculosis YPIII expressing yopE-luxAB at 1.56 uM after 3 hrs by luciferase reporter gene assay
Conditions: not given
Summary of the method: (§1)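 Strain YPIII pIB102 (yopE-luxAB) grown overnight at room temperature in BHI with 5 mM EGTA and 20 mM MgCl2 (calcium depletion), adjusted to OD600 0.088–0.095. Compound added from DMSO at 1.56–200 µM final (eight concentrations). Shaken 1 h at room temperature, then 2 h at 37 °C. Decanal added and light emission read immediately. Triplicates, repeated at least three times.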

SMILES | inhibition [%]
NC(=O)C(=O)N/N=C/c1c(O)cc(O)cc1O | -1
O=C(CCc1ccc(F)cc1)N/N=C/c1cc(F)cc(Cl)c1O | -6

System: Yersinia pseudotuberculosis YPIII
Test: Inhibition of T3S in Yersinia pseudotuberculosis YPIII expressing yopE-luxAB at 12.5 uM after 3 hrs by luciferase reporter gene assay
Conditions: not given
Summary of the method: as §1

SMILES | inhibition [%]
COc1ccc(Br)c(/C=N/NC(=O)c2ccncc2)c1O | 18
CC(C)(C)c1cc(/C=N/NC(=O)c2cccc(C(F)(F)F)c2)c(O)c(C(C)(C)C)c1 | 7
CCN(CC)c1ccc(/C=N/NC(=O)c2ccc(OC)c(OC)c2)c(O)c1 | 29
O=C(COc1ccc([N+](=O)[O-])cc1)N/N=C/c1cccc(F)c1O | 4
NC(=O)C(=O)N/N=C/c1c(O)cc(O)cc1O | 17
O=C(CCc1ccc(F)cc1)N/N=C/c1cc(F)cc(Cl)c1O | 10

System: Yersinia pseudotuberculosis YPIII
Test: Inhibition of T3S in Yersinia pseudotuberculosis YPIII expressing yopE-luxAB at 6.25 uM after 3 hrs by luciferase reporter gene assay
Conditions: not given
Summary of the method: as §1

SMILES | inhibition [%]
COc1ccc(Br)c(/C=N/NC(=O)c2ccncc2)c1O | 18
CC(C)(C)c1cc(/C=N/NC(=O)c2cccc(C(F)(F)F)c2)c(O)c(C(C)(C)C)c1 | 3
CCN(CC)c1ccc(/C=N/NC(=O)c2ccc(OC)c(OC)c2)c(O)c1 | 14
O=C(COc1ccc([N+](=O)[O-])cc1)N/N=C/c1cccc(F)c1O | 6
NC(=O)C(=O)N/N=C/c1c(O)cc(O)cc1O | 17
O=C(CCc1ccc(F)cc1)N/N=C/c1cc(F)cc(Cl)c1O | -1

System: Escherichia coli
Test: Antibacterial activity against Enterotoxigenic Escherichia coli infected in mouse J774 cells assessed as inhibition of bacteria-induced cell death at 25 to 100 uM after 14 hrs using calcein AM staining by fluorescence microscopy
Assay type: functional, organism-based
Conditions: not given
Summary of the method: (§2)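 J774A macrophages (4×10⁴/well, DMEM with 10% FCS, gentamicin 3 µg/mL, 24 h at 37 °C, 5% CO2) washed with PBS, then given fresh DMEM with compound plus bacteria (OD600 0.002), final 25, 50, 100 µM, DMSO below 0.5%. ETEC grown overnight in LB at 37 °C, diluted and grown 3 h. 14 h at 37 °C, 5% CO2; CalceinAM 40 min, fluorescence 485/535 nm, confirmed by microscopy; uninfected cells = 100% viability; gentamicin 5 µg/mL rescue control.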

SMILES | inhibition
CC(C)(C)c1cc(/C=N/NC(=O)c2cccc(C(F)(F)F)c2)c(O)c(C(C)(C)C)c1 | inactive
O=C(COc1ccc([N+](=O)[O-])cc1)N/N=C/c1cccc(F)c1O | inactive
O=C(CCc1ccc(F)cc1)N/N=C/c1cc(F)cc(Cl)c1O | inactive

System: Yersinia pseudotuberculosis YPIII
Test: Inhibition of T3S in Yersinia pseudotuberculosis YPIII expressing yopE-luxAB at 100 uM after 3 hrs by luciferase reporter gene assay
Conditions: not given
Summary of the method: as §1

SMILES | inhibition [%]
COc1ccc(Br)c(/C=N/NC(=O)c2ccncc2)c1O | 77
CC(C)(C)c1cc(/C=N/NC(=O)c2cccc(C(F)(F)F)c2)c(O)c(C(C)(C)C)c1 | 11
CCN(CC)c1ccc(/C=N/NC(=O)c2ccc(OC)c(OC)c2)c(O)c1 | 66
O=C(COc1ccc([N+](=O)[O-])cc1)N/N=C/c1cccc(F)c1O | 95
NC(=O)C(=O)N/N=C/c1c(O)cc(O)cc1O | 63
O=C(CCc1ccc(F)cc1)N/N=C/c1cc(F)cc(Cl)c1O | 90

System: Escherichia coli
Test: Antibacterial activity against Escherichia coli DH5[alpha] at 100 uM after 23 hrs by broth dilution assay
Assay type: functional, organism-based
Conditions: not given
Summary of the method: (§3)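 Overnight LB culture of E. coli DH5α grown at 37 °C, diluted to OD600 0.1 in LB with 2.5 mM CaCl2; compound added from DMSO stock to final 50 or 100 µM. Incubated at 37 °C with absorbance at 595 nm followed over 23 h.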

SMILES | Activity
COc1ccc(Br)c(/C=N/NC(=O)c2ccncc2)c1O | inactive
CC(C)(C)c1cc(/C=N/NC(=O)c2cccc(C(F)(F)F)c2)c(O)c(C(C)(C)C)c1 | inactive
CCN(CC)c1ccc(/C=N/NC(=O)c2ccc(OC)c(OC)c2)c(O)c1 | inactive
O=C(COc1ccc([N+](=O)[O-])cc1)N/N=C/c1cccc(F)c1O | inactive
NC(=O)C(=O)N/N=C/c1c(O)cc(O)cc1O | inactive
O=C(CCc1ccc(F)cc1)N/N=C/c1cc(F)cc(Cl)c1O | inactive

System: Yersinia pseudotuberculosis
Test: Antibacterial activity against Yersinia pseudotuberculosis expressing pIB102 at 50 uM after 23 hrs by broth dilution assay
Assay type: functional, organism-based
Conditions: not given
Summary of the method: (§4)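 Wild-type pIB102 grown overnight in LB at room temperature, diluted to OD600 = 0.1 in LB with 2.5 mM CaCl2. Compound added from DMSO stock to final 50 and 100 µM. Incubated at 37 °C with absorbance at 595 nm read over 23 h.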

SMILES | Activity
COc1ccc(Br)c(/C=N/NC(=O)c2ccncc2)c1O | inactive
CC(C)(C)c1cc(/C=N/NC(=O)c2cccc(C(F)(F)F)c2)c(O)c(C(C)(C)C)c1 | inactive
CCN(CC)c1ccc(/C=N/NC(=O)c2ccc(OC)c(OC)c2)c(O)c1 | inactive
O=C(COc1ccc([N+](=O)[O-])cc1)N/N=C/c1cccc(F)c1O | inactive
NC(=O)C(=O)N/N=C/c1c(O)cc(O)cc1O | inactive
O=C(CCc1ccc(F)cc1)N/N=C/c1cc(F)cc(Cl)c1O | inactive

Target: Tyrosine-protein phosphatase YopH (Yersinia pseudotuberculosis serotype I (strain IP32953)) (UniProt P08538)
Sequence (P08538 whole entry): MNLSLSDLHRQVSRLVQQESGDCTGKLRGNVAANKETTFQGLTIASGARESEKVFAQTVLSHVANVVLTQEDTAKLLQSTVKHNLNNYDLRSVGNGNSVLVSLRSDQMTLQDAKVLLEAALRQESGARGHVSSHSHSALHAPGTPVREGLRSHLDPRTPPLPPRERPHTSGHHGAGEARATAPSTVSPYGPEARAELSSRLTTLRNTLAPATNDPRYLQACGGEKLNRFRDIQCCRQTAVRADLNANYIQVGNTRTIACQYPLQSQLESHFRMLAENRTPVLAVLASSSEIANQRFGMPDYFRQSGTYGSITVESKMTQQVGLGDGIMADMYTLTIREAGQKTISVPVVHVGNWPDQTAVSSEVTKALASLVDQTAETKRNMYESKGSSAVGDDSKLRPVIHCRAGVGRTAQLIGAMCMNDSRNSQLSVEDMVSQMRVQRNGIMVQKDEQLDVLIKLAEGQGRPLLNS
Test: Inhibition of YopH in Yersinia pseudotuberculosis YPIII expressing yopE-luxAB treated 3 hrs before substrate addition measured after 15 mins by microplate reader
Conditions: not given
Summary of the method: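 Same calcium-depleted YPIII pIB102 cultures and compound exposure (1 h room temperature, then 2 h 37 °C). An aliquot of the bacterial suspension was mixed with 25 mM p-nitrophenyl phosphate, 40 mM MES pH 5.0, 1.6 mM DTT. Incubated 15 min at 37 °C, quenched with 1 M NaOH, absorbance read at 405 nm. Triplicates, repeated at least three times.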

SMILES | inhibition
COc1ccc(Br)c(/C=N/NC(=O)c2ccncc2)c1O | inactive
CCN(CC)c1ccc(/C=N/NC(=O)c2ccc(OC)c(OC)c2)c(O)c1 | inactive
O=C(COc1ccc([N+](=O)[O-])cc1)N/N=C/c1cccc(F)c1O | Active
NC(=O)C(=O)N/N=C/c1c(O)cc(O)cc1O | inactive

System: Yersinia pseudotuberculosis YPIII
Test: Inhibition of T3S in Yersinia pseudotuberculosis YPIII expressing yopE-luxAB at 3.13 uM after 3 hrs by luciferase reporter gene assay
Conditions: not given
Summary of the method: as §1

SMILES | inhibition [%]
COc1ccc(Br)c(/C=N/NC(=O)c2ccncc2)c1O | 9
CC(C)(C)c1cc(/C=N/NC(=O)c2cccc(C(F)(F)F)c2)c(O)c(C(C)(C)C)c1 | -10
CCN(CC)c1ccc(/C=N/NC(=O)c2ccc(OC)c(OC)c2)c(O)c1 | 14
O=C(COc1ccc([N+](=O)[O-])cc1)N/N=C/c1cccc(F)c1O | -5
NC(=O)C(=O)N/N=C/c1c(O)cc(O)cc1O | 5
O=C(CCc1ccc(F)cc1)N/N=C/c1cc(F)cc(Cl)c1O | 2

System: J774
Test: Cytotoxicity against mouse J774 cells at 25 to 100 uM after 14 hrs using calcein AM staining by fluorescence microscopy
Assay type: cell-based
Conditions: j774, 14 h
Summary of the method: as §2

SMILES | Activity
CC(C)(C)c1cc(/C=N/NC(=O)c2cccc(C(F)(F)F)c2)c(O)c(C(C)(C)C)c1 | Non-toxic
O=C(COc1ccc([N+](=O)[O-])cc1)N/N=C/c1cccc(F)c1O | Non-toxic
O=C(CCc1ccc(F)cc1)N/N=C/c1cc(F)cc(Cl)c1O | Non-toxic

System: Yersinia pseudotuberculosis
Test: Antibacterial activity against Yersinia pseudotuberculosis expressing pIB102 infected in mouse J774 cells assessed as inhibition of bacteria-induced cell death at 50 uM after 14 hrs using calcein AM staining by fluorescence microscopy
Assay type: functional, organism-based
Conditions: not given
Summary of the method: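 J774A macrophages (4 × 10^4 cells/well) grown 24 h in DMEM/10% FCS/gentamicin. Wild-type pIB102 grown in LB plus kanamycin overnight at room temperature, diluted 1/10 in DMEM, shaken 1 h at room temperature then 2 h at 37 °C. Added at OD600 = 0.002 with compound (25, 50, 100 µM final; DMSO <0.5%). Incubated 14 h, 37 °C, 5% CO2. CalceinAM 40 min, fluorescence 485/535 nm; uninfected cells = 100% viability.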

SMILES | inhibition
CC(C)(C)c1cc(/C=N/NC(=O)c2cccc(C(F)(F)F)c2)c(O)c(C(C)(C)C)c1 | inactive
O=C(COc1ccc([N+](=O)[O-])cc1)N/N=C/c1cccc(F)c1O | Active
O=C(CCc1ccc(F)cc1)N/N=C/c1cc(F)cc(Cl)c1O | inactive

System: Escherichia coli
Test: Antibacterial activity against Escherichia coli DH5[alpha] at 50 uM after 23 hrs by broth dilution assay
Assay type: functional, organism-based
Conditions: not given
Summary of the method: as §3

SMILES | Activity
COc1ccc(Br)c(/C=N/NC(=O)c2ccncc2)c1O | inactive
CC(C)(C)c1cc(/C=N/NC(=O)c2cccc(C(F)(F)F)c2)c(O)c(C(C)(C)C)c1 | inactive
CCN(CC)c1ccc(/C=N/NC(=O)c2ccc(OC)c(OC)c2)c(O)c1 | inactive
O=C(COc1ccc([N+](=O)[O-])cc1)N/N=C/c1cccc(F)c1O | inactive
NC(=O)C(=O)N/N=C/c1c(O)cc(O)cc1O | inactive
O=C(CCc1ccc(F)cc1)N/N=C/c1cc(F)cc(Cl)c1O | inactive

System: Yersinia pseudotuberculosis YPIII
Test: Inhibition of T3S in Yersinia pseudotuberculosis YPIII expressing yopE-luxAB at 25 uM after 3 hrs by luciferase reporter gene assay
Conditions: not given
Summary of the method: as §1

SMILES | inhibition [%]
COc1ccc(Br)c(/C=N/NC(=O)c2ccncc2)c1O | 27
CC(C)(C)c1cc(/C=N/NC(=O)c2cccc(C(F)(F)F)c2)c(O)c(C(C)(C)C)c1 | 6
CCN(CC)c1ccc(/C=N/NC(=O)c2ccc(OC)c(OC)c2)c(O)c1 | 44
O=C(COc1ccc([N+](=O)[O-])cc1)N/N=C/c1cccc(F)c1O | 25
NC(=O)C(=O)N/N=C/c1c(O)cc(O)cc1O | 26
O=C(CCc1ccc(F)cc1)N/N=C/c1cc(F)cc(Cl)c1O | 15

System: Yersinia pseudotuberculosis
Test: Antibacterial activity against Yersinia pseudotuberculosis expressing pIB102 at 100 uM after 23 hrs by broth dilution assay
Assay type: functional, organism-based
Conditions: not given
Summary of the method: as §4

SMILES | Activity
COc1ccc(Br)c(/C=N/NC(=O)c2ccncc2)c1O | inactive
CC(C)(C)c1cc(/C=N/NC(=O)c2cccc(C(F)(F)F)c2)c(O)c(C(C)(C)C)c1 | inactive
CCN(CC)c1ccc(/C=N/NC(=O)c2ccc(OC)c(OC)c2)c(O)c1 | inactive
O=C(COc1ccc([N+](=O)[O-])cc1)N/N=C/c1cccc(F)c1O | inactive
NC(=O)C(=O)N/N=C/c1c(O)cc(O)cc1O | inactive
O=C(CCc1ccc(F)cc1)N/N=C/c1cc(F)cc(Cl)c1O | inactive

System: Yersinia pseudotuberculosis YPIII
Test: Inhibition of T3S in Yersinia pseudotuberculosis YPIII expressing yopE-luxAB at 200 uM after 3 hrs by luciferase reporter gene assay
Conditions: not given
Summary of the method: as §1

SMILES | inhibition [%]
COc1ccc(Br)c(/C=N/NC(=O)c2ccncc2)c1O | 35
CC(C)(C)c1cc(/C=N/NC(=O)c2cccc(C(F)(F)F)c2)c(O)c(C(C)(C)C)c1 | 2
CCN(CC)c1ccc(/C=N/NC(=O)c2ccc(OC)c(OC)c2)c(O)c1 | 56
O=C(COc1ccc([N+](=O)[O-])cc1)N/N=C/c1cccc(F)c1O | 97
NC(=O)C(=O)N/N=C/c1c(O)cc(O)cc1O | 64
O=C(CCc1ccc(F)cc1)N/N=C/c1cc(F)cc(Cl)c1O | 94

System: Yersinia pseudotuberculosis YPIII
Test: Inhibition of T3S in Yersinia pseudotuberculosis YPIII expressing yopE-luxAB at 50 uM after 3 hrs by luciferase reporter gene assay
Conditions: not given
Summary of the method: as §1

SMILES | inhibition [%]
COc1ccc(Br)c(/C=N/NC(=O)c2ccncc2)c1O | 54
CC(C)(C)c1cc(/C=N/NC(=O)c2cccc(C(F)(F)F)c2)c(O)c(C(C)(C)C)c1 | 9
CCN(CC)c1ccc(/C=N/NC(=O)c2ccc(OC)c(OC)c2)c(O)c1 | 66
O=C(COc1ccc([N+](=O)[O-])cc1)N/N=C/c1cccc(F)c1O | 84
NC(=O)C(=O)N/N=C/c1c(O)cc(O)cc1O | 51
O=C(CCc1ccc(F)cc1)N/N=C/c1cc(F)cc(Cl)c1O | 63
